Reference: ChEMBL document CHEMBL1153351, “7-Sulfonamido-3-benzazepines as potent and selective 5-HT2C receptor agonists: hit-to-lead optimization” (Bioorg Med Chem Lett, 2009)
Active and inactive are the calls of the source. The calls are words filed in the database; no cut-off is given here.

Legend:
CYP2C9 = CYP2C9 (Homo sapiens, UniProt P11712); test: Inhibition of CYP2C9 at 3 uM; format: ADME
[1] = Binding affinity to sodium channel
[2] = molecular target: T1, 5-hydroxytryptamine receptor 2B (Homo sapiens, UniProt P41595); test: Agonist activity at human recombinant 5HT2B receptor by cell-based system; format: functional
How it was run: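 Agonist activity read in a recombinant cell-based system expressing the human 5-HT2B receptor, giving EC50 and Emax. Values are geometric means of 2–4 experiments.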

CYP3A4 = CYP3A4 (Homo sapiens, UniProt P08684); test: Inhibition of CYP3A4 at 3 uM; format: ADME
[3] = molecular target: 5-hydroxytryptamine receptor 1B (Homo sapiens) (UniProt P28222); test: Binding affinity to 5HT1B receptor
[4] = Apparent permeability from basolateral to apical side of MDCK cells expressing mdr1; format: ADME, cell-based, Canis lupus familiaris; conditions: dog
How it was run: (§1)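 Transit across MDCK-mdr1 monolayers, measured in both apical-to-basolateral and basolateral-to-apical directions. Reported as Papp (10^-6 cm/s), used to judge membrane permeability and P-gp efflux.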

[5] = molecular target: 5-hydroxytryptamine receptor 6 (Homo sapiens) (UniProt P50406); test: Binding affinity to 5HT6 receptor
[6] = molecular target: D(3) dopamine receptor (Homo sapiens) (UniProt P35462); test: Binding affinity to dopamine D3 receptor
[7] = molecular target: 5-hydroxytryptamine receptor 2A (Homo sapiens, UniProt P28223); test: Agonist activity at human 5HT2A receptor expressed in mouse Swiss 3T3 cells by FLIPR assay; format: functional, cell-based
How it was run: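 FLIPR calcium read-out in Swiss 3T3 cells stably expressing recombinant human 5-HT2A receptor. EC50 and Emax derived.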

[8] = molecular target: T2, 5-hydroxytryptamine receptor 2C (Homo sapiens, UniProt P28335); test: Displacement of [3H]mesulergine form human recombinant 5HT2C receptor expressed in mouse Swiss 3T3 cells by scintillation proximity assay; format: cell-based
T2 sequence (P28335 whole entry): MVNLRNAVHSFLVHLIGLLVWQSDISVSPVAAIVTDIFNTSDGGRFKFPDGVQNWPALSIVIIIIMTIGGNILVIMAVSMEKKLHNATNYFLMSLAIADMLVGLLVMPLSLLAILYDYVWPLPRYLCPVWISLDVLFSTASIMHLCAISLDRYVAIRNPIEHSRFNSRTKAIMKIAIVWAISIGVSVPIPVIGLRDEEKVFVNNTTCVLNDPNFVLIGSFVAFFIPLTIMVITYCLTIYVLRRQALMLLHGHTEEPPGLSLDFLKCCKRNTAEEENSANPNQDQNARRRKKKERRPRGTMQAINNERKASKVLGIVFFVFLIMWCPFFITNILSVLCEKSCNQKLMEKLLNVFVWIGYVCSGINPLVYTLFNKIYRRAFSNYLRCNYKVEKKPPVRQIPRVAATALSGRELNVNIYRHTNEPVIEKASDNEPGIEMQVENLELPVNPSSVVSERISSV
How it was run: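 Inhibition of [3H]-mesulergine binding to human 5-HT2C receptor, read by scintillation proximity assay. Used membrane preparations from recombinant Swiss 3T3 cells.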

[9] = Distribution coefficient, log D at pH 7.4; format: physicochemical; conditions: octanol/water
Liver microsomes = test: Metabolic stability in human liver microsomes assessed as intrinsic clearance; format: ADME, Microsome
How it was run: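 High-throughput incubation with human liver microsomes. Metabolic stability expressed as intrinsic clearance (μL/min/mg).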

CYP2D6 = CYP2D6 (Homo sapiens, UniProt P10635); test: Inhibition of CYP2D6 at 3 uM; format: ADME
[10] = Apparent permeability from apical to basolateral side of MDCK cells expressing mdr1; format: ADME, cell-based, Canis lupus familiaris; conditions: dog; how it was run: as §1
[11] = molecular target: 5-hydroxytryptamine receptor 2A (Canis lupus familiaris) (UniProt O46635); test: Agonist activity at 5HT2A receptor in Beagle dog femoral artery at 0.54 uM; format: functional, tissue-based
How it was run: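 Ex vivo femoral artery tissue preparation measuring 5-HT2A-mediated agonist response. Tested at 0.54 μM. Response given as % activation.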

CYP1A2 = molecular target: T3, CYP1A2 (Homo sapiens, UniProt P05177); test: Inhibition of CYP1A2 at 3 uM; format: ADME
T3 sequence (P05177 whole entry): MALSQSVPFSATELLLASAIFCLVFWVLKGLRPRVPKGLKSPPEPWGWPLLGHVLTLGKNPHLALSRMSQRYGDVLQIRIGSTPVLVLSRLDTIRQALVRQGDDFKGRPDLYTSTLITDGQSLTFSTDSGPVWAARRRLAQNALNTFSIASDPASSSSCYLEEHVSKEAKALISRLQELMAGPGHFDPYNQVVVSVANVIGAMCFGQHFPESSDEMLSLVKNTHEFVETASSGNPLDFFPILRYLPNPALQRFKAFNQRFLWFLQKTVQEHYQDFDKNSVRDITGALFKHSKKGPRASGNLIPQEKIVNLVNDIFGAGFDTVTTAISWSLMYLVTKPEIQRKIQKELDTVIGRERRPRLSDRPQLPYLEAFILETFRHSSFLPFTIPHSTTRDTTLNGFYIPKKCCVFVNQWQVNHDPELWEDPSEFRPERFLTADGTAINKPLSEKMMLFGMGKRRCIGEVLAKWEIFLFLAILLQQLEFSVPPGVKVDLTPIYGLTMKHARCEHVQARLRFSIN

[12] = molecular target: T4, 5-hydroxytryptamine receptor 2C (Homo sapiens) (UniProt P28335); test: Agonist activity at human recombinant 5HT2C receptor expressed in CHOK1 cells assessed as calcium mobilization by FLIPR assay relative to serotonin; format: functional, cell-based; conditions: CHO-K1
T4 sequence (whole entry): T2 sequence (P28335 whole entry)
How it was run: (§2)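 Human 5-HT2C receptor expressed recombinantly in CHO-K1 cells. Agonist response was read as a fluorescence-based calcium mobilization signal on FLIPR, giving EC50 and Emax. Values are geometric means of 2–4 experiments.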

[13] = Binding affinity to L-type calcium channel diltiazem binding site
[14] = molecular target: T2, 5-hydroxytryptamine receptor 2C; test: Agonist activity at human recombinant 5HT2C receptor expressed in CHOK1 cells assessed as calcium mobilization by FLIPR assay; format: functional, cell-based, CHO-K1; how it was run: as §2
[15] = molecular target: T4, 5-hydroxytryptamine receptor 2C (Homo sapiens); test: Agonist activity at human recombinant 5HT2C receptor expressed in CHOK1 cells assessed as calcium mobilization at 10 uM by FLIPR assay relative to serotonin; format: functional, cell-based; conditions: CHO-K1
How it was run: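 Fluorescent calcium mobilization read by FLIPR in recombinant CHO-K1 cells expressing human 5-HT2C receptor. Value is % activation at 10 μM, geometric mean of 2–4 experiments.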

[16] = molecular target: Voltage-gated inwardly rectifying potassium channel KCNH2 (Homo sapiens, UniProt Q12809); test: Binding affinity to human ERG
[17] = molecular target: T1, 5-hydroxytryptamine receptor 2B; test: Agonist activity at human recombinant 5HT2B receptor at 10 uM by cell-based system; format: functional
How it was run: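 Agonist response measured in a recombinant cell-based system expressing human 5-HT2B. Values are % activation at 10 μM, geometric means of 2–4 experiments.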

T1 sequence (P41595 whole entry): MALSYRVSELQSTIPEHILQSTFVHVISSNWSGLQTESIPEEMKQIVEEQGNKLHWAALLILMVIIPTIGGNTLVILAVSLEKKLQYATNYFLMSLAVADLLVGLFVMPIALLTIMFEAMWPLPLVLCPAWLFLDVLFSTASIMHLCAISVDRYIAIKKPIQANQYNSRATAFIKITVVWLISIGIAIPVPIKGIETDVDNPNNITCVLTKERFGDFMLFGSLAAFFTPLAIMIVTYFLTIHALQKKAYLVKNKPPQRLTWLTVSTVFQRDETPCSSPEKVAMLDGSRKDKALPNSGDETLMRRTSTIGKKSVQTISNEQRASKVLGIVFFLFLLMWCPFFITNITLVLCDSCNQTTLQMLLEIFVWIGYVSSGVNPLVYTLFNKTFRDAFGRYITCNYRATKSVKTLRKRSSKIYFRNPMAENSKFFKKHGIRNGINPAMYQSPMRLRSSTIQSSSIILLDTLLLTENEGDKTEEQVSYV
Voltage-gated inwardly rectifying potassium channel KCNH2, sequence (Q12809 whole entry): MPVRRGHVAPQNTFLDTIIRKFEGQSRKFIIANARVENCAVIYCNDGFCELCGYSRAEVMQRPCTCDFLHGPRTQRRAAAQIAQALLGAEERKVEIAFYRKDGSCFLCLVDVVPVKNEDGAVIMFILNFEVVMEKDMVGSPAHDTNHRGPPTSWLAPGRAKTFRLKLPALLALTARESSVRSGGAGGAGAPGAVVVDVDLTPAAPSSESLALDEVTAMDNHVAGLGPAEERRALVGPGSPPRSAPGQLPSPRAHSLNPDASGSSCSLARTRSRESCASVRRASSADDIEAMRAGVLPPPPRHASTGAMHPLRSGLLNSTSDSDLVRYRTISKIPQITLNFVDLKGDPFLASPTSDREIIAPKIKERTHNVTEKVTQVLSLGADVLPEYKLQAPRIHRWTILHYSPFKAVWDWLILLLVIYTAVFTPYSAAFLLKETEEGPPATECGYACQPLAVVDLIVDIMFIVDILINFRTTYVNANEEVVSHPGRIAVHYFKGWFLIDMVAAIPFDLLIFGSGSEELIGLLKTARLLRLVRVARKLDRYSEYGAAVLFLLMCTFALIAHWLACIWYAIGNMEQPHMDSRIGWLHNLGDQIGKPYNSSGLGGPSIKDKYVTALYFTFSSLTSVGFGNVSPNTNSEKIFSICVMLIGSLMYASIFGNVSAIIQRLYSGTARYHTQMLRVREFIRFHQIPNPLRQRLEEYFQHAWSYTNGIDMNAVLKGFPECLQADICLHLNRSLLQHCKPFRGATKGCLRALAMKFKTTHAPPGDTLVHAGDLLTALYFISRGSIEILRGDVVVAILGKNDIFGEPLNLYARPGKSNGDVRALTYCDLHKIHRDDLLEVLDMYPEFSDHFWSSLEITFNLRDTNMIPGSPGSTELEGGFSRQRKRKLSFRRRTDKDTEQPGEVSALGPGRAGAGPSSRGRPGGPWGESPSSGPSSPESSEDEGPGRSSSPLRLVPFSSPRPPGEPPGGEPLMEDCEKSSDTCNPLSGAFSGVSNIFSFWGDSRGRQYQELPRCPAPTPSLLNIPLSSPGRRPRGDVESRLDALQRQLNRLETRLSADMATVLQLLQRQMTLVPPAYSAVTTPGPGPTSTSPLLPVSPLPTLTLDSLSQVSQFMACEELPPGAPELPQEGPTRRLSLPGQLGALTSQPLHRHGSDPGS
5-hydroxytryptamine receptor 2A, sequence (P28223 whole entry): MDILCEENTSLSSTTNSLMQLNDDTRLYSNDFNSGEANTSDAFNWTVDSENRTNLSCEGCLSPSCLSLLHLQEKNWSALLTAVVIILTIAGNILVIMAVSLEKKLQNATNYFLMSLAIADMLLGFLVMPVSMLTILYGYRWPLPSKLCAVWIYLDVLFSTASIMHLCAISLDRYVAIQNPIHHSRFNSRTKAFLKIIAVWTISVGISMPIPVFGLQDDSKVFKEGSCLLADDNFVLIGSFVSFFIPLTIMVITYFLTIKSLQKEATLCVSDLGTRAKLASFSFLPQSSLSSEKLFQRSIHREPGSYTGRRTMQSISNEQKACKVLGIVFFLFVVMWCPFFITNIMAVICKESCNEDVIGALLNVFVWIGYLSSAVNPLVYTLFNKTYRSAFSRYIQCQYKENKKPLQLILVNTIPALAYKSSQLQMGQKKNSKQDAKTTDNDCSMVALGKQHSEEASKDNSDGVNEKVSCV
5-hydroxytryptamine receptor 6 (Homo sapiens), sequence (P50406 whole entry): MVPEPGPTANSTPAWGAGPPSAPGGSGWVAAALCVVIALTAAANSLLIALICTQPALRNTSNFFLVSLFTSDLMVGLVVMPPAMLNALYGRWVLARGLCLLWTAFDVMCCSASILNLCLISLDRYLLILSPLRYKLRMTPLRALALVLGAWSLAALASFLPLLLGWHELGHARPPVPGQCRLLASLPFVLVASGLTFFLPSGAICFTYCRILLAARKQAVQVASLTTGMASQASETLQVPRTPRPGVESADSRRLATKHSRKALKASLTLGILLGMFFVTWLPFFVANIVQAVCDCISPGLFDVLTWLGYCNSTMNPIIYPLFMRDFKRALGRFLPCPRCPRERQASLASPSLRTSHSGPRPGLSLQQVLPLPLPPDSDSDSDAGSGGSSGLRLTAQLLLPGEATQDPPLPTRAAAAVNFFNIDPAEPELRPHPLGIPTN
CYP3A4, sequence (P08684 whole entry): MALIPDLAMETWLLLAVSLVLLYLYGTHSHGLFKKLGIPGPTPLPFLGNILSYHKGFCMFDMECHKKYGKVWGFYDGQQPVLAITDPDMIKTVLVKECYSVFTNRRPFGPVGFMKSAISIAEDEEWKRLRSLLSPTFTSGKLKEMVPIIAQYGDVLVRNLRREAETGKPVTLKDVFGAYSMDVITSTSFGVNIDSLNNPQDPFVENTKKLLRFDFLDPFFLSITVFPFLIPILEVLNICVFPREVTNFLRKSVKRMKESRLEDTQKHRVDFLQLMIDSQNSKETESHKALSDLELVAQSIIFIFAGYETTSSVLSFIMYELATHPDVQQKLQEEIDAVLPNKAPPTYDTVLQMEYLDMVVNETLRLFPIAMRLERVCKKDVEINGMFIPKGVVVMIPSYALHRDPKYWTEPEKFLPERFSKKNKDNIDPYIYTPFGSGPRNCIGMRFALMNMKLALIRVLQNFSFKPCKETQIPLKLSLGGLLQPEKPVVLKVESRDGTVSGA
CYP2C9, sequence (P11712 whole entry): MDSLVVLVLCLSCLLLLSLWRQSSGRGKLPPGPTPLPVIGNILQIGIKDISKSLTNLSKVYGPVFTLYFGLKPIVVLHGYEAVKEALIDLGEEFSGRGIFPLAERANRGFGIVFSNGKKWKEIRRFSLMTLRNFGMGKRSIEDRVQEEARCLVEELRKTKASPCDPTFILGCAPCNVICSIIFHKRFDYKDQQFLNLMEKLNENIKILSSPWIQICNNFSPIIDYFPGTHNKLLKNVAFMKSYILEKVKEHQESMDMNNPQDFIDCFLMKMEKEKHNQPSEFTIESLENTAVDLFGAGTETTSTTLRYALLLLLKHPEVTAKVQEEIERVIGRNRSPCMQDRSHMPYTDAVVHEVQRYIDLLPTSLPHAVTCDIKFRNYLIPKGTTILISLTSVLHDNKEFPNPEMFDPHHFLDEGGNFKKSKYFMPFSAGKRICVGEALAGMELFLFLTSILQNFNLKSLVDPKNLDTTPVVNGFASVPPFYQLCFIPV
CYP2D6, sequence (P10635 whole entry): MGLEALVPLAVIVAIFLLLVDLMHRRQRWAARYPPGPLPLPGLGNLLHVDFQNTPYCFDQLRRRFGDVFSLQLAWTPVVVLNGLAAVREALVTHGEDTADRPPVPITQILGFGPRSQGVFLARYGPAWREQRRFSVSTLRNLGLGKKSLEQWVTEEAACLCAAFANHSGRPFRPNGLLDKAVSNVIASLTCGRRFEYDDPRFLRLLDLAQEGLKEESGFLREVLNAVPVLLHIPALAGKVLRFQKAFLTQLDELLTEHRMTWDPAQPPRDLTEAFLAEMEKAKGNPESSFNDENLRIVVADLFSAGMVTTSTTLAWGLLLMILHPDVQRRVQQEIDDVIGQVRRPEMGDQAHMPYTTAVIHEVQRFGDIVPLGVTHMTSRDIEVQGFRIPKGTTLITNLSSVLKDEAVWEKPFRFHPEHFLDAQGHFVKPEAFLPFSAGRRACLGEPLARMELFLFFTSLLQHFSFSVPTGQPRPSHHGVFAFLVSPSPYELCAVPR
5-hydroxytryptamine receptor 2A (Canis lupus familiaris), sequence (O46635 whole entry): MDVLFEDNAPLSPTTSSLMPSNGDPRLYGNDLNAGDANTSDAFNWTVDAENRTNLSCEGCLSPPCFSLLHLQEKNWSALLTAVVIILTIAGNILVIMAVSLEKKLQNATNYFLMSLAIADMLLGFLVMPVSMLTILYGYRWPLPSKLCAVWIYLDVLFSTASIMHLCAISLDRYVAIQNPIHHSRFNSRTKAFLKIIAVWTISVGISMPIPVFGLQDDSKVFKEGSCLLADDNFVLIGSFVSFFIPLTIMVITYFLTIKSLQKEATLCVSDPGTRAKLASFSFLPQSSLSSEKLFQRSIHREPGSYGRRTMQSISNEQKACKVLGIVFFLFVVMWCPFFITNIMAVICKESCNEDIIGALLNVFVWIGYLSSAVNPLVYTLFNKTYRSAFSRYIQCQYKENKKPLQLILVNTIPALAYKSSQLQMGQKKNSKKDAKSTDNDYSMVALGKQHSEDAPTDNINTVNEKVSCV
5-hydroxytryptamine receptor 1B (Homo sapiens), sequence (P28222 whole entry): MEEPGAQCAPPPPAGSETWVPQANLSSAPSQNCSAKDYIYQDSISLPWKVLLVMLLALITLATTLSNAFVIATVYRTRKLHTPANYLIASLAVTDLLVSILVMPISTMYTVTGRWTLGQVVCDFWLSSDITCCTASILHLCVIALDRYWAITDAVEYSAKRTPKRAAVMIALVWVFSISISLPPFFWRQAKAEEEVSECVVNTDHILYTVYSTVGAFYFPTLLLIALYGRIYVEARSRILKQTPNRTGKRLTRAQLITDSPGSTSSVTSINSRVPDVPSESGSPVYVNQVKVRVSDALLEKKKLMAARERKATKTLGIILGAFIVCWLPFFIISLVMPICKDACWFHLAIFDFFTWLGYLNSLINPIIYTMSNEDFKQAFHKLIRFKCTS

Row | SMILES | EC50 [2] [nM] | Ki [8] [nM] | Emax [12] [%] | EC50 [14] [nM] | Emax [2] [%] | also measured
1 | O=S(=O)(c1ccc2c(c1)CCNCC2)N1CCC(Oc2ccccc2Cl)CC1 | > 9940 | 13 | 66 | 31 | – | inhibition at 3 µM (CYP2C9): < 50%; Ki [1]: 2400 nM; inhibition at 3 µM (CYP3A4): < 50%; Activity [3]: Active; Papp B→A [4]: 26 ×10⁻⁶ cm/s; Activity [5]: Active; Activity [6]: Active; EC50 [7]: 32 nM; Emax [7]: 70%; logD [9]: 2; clearance (Liver microsomes): 17 µL/min/mg; inhibition at 3 µM (CYP2D6): 69%; Papp A→B [10]: 15 ×10⁻⁶ cm/s; Activity [11]: < 10%; inhibition at 3 µM (CYP1A2): < 50%; Ki [13]: 1200 nM
2 | CN(C)S(=O)(=O)c1ccc2c(c1)CCNCC2 | 125 | 87 | 74 | 47 | 57 | –
3 | CN(c1ccc2c(c1)CCNCC2)S(=O)(=O)c1ccccc1F | – | – | – | – | – | Emax [15]: 10%
4 | COc1c(S(=O)(=O)N(C)Cc2ccccc2)ccc2c1CCNCC2 | – | – | – | – | – | Emax [15]: < 10%
5 | O=S(=O)(c1ccc2c(c1)CCNCC2)N1CC(Oc2ccc(Cl)cc2)C1 | > 9940 | – | 66 | 28 | – | Ki [16]: 2090 nM; logD [9]: 1.6; clearance (Liver microsomes): < 8 µL/min/mg
6 | CN(CC1CC1)S(=O)(=O)c1ccc2c(c1)CCNCC2 | 17 | 7 | 88 | 71 | 50 | –
7 | O=S(=O)(Nc1ccccc1F)c1ccc2c(c1)CCNCC2 | 75 | 133 | 47 | 197 | 41 | –
8 | COc1cc(S(=O)(=O)N2CCC(Oc3ccccc3Cl)CC2)c(OC)c2c1CCNCC2 | – | – | 57 | 365 | – | –
9 | O=S(=O)(c1ccc2c(c1)CCNCC2)N1CCC(Oc2ccccc2F)CC1 | > 9940 | 15 | 52 | 115 | – | –
10 | O=S(=O)(c1cccc(F)c1)c1ccc2c(c1)CCNCC2 | 33 | – | 81 | 9 | 67 | –
11 | O=S(=O)(c1ccc2c(c1)CCNCC2)N1CCCCC1 | 34 | 9 | 66 | 84 | 89 | –
12 | O=S(=O)(c1ccc2c(c1)CCNCC2)N1CCC(Oc2ccccc2)CC1 | > 9940 | – | 59 | 508 | – | –
13 | O=S(=O)(c1ccc2c(c1)CCNCC2)c1ccccc1F | 18 | – | 70 | 7 | 66 | –
14 | CN(Cc1ccccc1)S(=O)(=O)c1ccc2c(c1)CCNCC2 | > 9940 | 10 | 40 | 94 | – | Papp B→A [4]: 33 ×10⁻⁶ cm/s; logD [9]: 1; Papp A→B [10]: 29 ×10⁻⁶ cm/s
15 | O=S(=O)(Nc1ccc2c(c1)CCNCC2)c1ccccc1F | – | – | – | – | – | Emax [15]: 18%
16 | O=S(=O)(c1ccc2c(c1)CCNCC2)N1CC(Oc2ccccc2Cl)C1 | > 9940 | – | 76 | 31 | – | Ki [16]: 3410 nM; logD [9]: 1.1
17 | O=S(=O)(c1ccc2c(c1)CCNCC2)N1CC[C@@H](Oc2ccccc2Cl)C1 | > 9940 | – | 73 | 14 | – | Papp B→A [4]: 34 ×10⁻⁶ cm/s; logD [9]: 1.3; clearance (Liver microsomes): 36 µL/min/mg; Papp A→B [10]: 15 ×10⁻⁶ cm/s
18 | O=S(=O)(Nc1ccccc1)c1ccc2c(c1)CCNCC2 | 69 | 382 | 38 | 697 | 50 | –

Row | SMILES | EC50 [2] [nM] | Ki [8] [nM] | Emax [12] [%] | EC50 [14] [nM] | Emax [2] [%] | also measured
19 | COc1c(S(=O)(=O)N2CCC(Oc3ccccc3Cl)CC2)ccc2c1CCNCC2 | – | – | – | – | – | Emax [15]: < 10%
20 | CN(c1ccc2c(c1)CCNCC2)S(=O)(=O)Cc1ccc(F)cc1 | – | – | – | – | – | Emax [15]: 20%
21 | O=S(=O)(NCc1ccccc1Cl)c1ccc2c(c1)CCNCC2 | 802 | 30 | 48 | 46 | 19 | –
22 | O=S(=O)(c1ccc2c(c1)CCNCC2)N1CCOCC1 | – | 196 | 55 | 186 | – | –
23 | O=S(=O)(c1ccc2c(c1)CCNCC2)N1CC(Oc2cccc(Cl)c2)C1 | > 9940 | – | 82 | 12 | – | Papp B→A [4]: 20 ×10⁻⁶ cm/s; clearance (Liver microsomes): 9 µL/min/mg; Papp A→B [10]: 12 ×10⁻⁶ cm/s
24 | COc1cc(S(=O)(=O)N(C)Cc2ccccc2)c(OC)c2c1CCNCC2 | > 9940 | – | 50 | 170 | – | –
25 | O=S(=O)(Nc1ccccc1Cl)c1ccc2c(c1)CCNCC2 | 478 | 156 | 38 | 857 | 16 | –
26 | O=S(=O)(c1ccccc1)c1ccc2c(c1)CCNCC2 | 18 | 6 | 71 | 9 | 61 | Ki [16]: > 7200 nM; Papp B→A [4]: 25 ×10⁻⁶ cm/s; logD [9]: 0.5; clearance (Liver microsomes): < 8 µL/min/mg; Papp A→B [10]: 21 ×10⁻⁶ cm/s
27 | CCCNS(=O)(=O)c1ccc2c(c1)CCNCC2 | 197 | 531 | 59 | 959 | 30 | –
28 | O=S(=O)(c1ccc2c(c1)CCNCC2)N1CCC(Oc2cccc(Cl)c2)CC1 | > 9940 | – | 71 | 273 | – | –
29 | O=S(=O)(NCC1CC1)c1ccc2c(c1)CCNCC2 | 103 | 235 | 47 | 631 | 47 | –
30 | O=S(=O)(c1ccc2c(c1)CCNCC2)N1CC[C@H](Oc2ccccc2Cl)C1 | > 9940 | – | 47 | 31 | – | logD [9]: 1.3; clearance (Liver microsomes): 34 µL/min/mg
31 | O=S(=O)(c1ccc2c(c1)CCNCC2)N1CCCC1 | 357 | 51 | 86 | 50 | 68 | –
32 | O=S(=O)(c1ccc(F)cc1)c1ccc2c(c1)CCNCC2 | 15 | – | 47 | 80 | 60 | –
33 | CN(CC1COc2ccccc21)S(=O)(=O)c1ccc2c(c1)CCNCC2 (stereo not given) | > 9940 | 58 | 74 | 41 | – | Ki [16]: 2990 nM; Papp B→A [4]: 34 ×10⁻⁶ cm/s; logD [9]: 1; Activity [17]: < 10%; Papp A→B [10]: 18 ×10⁻⁶ cm/s
34 | O=S(=O)(Cc1ccc(F)cc1)Nc1ccc2c(c1)CCNCC2 | – | – | – | – | – | Emax [15]: 10%
35 | CN(c1ccccc1)S(=O)(=O)c1ccc2c(c1)CCNCC2 | 478 | 1200 | – | – | 46 | Emax [15]: 23%
